What was measured:
tyrosinase [1] = settings: tyrosinase inhibition; cited from earlier work
mushroom tyrosinase = test: Tyrosinase inhibitory assay; format: biochemical; settings: for % inhibition at 50 μM: 50 μM compound, L-DOPA substrate; for IC50: read-out: IC50 (μM) ± RSD, L-DOPA substrate, means ± RSD
[2] = Antioxidant activity, DPPH assay; settings: for % inhibition at 200 μM: 200 μM compound; for IC50: read-out: IC50(μM) ± RSD
tyrosinase [3] = test: Enzyme kinetic studies; format: biochemical; settings: Lineweaver-Burk plot; L-DOPA 0-1.5 mM; inhibitor 5-80 μM
In short: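 Mushroom tyrosinase with L-DOPA as substrate, tested across several inhibitor concentrations. Reaction rates were plotted as 1/V against 1/[S] (Lineweaver–Burk double-reciprocal plot) to assign the inhibition type. Km was read from this plot.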

| % inhibition at 50 μM (mushroom tyrosinase) [%] | IC50 (mushroom tyrosinase) [µM] | Structure (SMILES) | % inhibition at 200 μM [2] [%] | other results |
| --- | --- | --- | --- | --- |
|  |  | O=c1cc(/C=C/c2cc(=O)c(O)co2)occ1O [B, (E)-6,6'-(ethene-1,2-diyl)bis(3-hydroxy-4H-pyran-4-one)] |  | IC50 (tyrosinase [1]): 3.63 µM |
| 29.14 ± 2.86 |  | O=c1cc(CO)oc(C(Nc2ccccn2)c2ccccc2)c1O (stereo not drawn) [Compound 4a, 3-Hydroxy-6-(hydroxymethyl)-2-(phenyl(pyridin-2-ylamino)methyl)-4H-pyran-4-one] | 20.86 ± 4.41 |  |
| 59.42 ± 5.71 | 28.2 ± 3.63 | O=c1cc(CO)oc(C(Nc2ccccn2)c2ccccc2F)c1O (stereo not drawn) [Compound 4b, 2-((2-Fluorophenyl)(pyridin-2-ylamino)methyl)-3-hydroxy-6-(hydroxymethyl)-4H-pyran-4-one] | 14.09 ± 4.10 |  |
| 28.47 ± 1.59 |  | O=c1cc(CO)oc(C(Nc2ccccn2)c2cccc(F)c2)c1O (stereo not drawn) [Compound 4c, 2-((3-Fluorophenyl)(pyridin-2-ylamino)methyl)-3-hydroxy-6-(hydroxymethyl)-4H-pyran-4-one] | 18.65 ± 3.05 |  |
| 60.35 ± 1.43 | 22.4 ± 3.34 | O=c1cc(CO)oc(C(Nc2ccccn2)c2ccccc2Cl)c1O (stereo not drawn) [Compound 4d, 2-((2-Chlorophenyl)(pyridin-2-ylamino)methyl)-3-hydroxy-6-(hydroxymethyl)-4H-pyran-4-one] | 19.49 ± 3.98 |  |
| 50.57 ± 2.65 | 44.7 ± 3.59 | O=c1cc(CO)oc(C(Nc2ccccn2)c2cccc(Cl)c2)c1O (stereo not drawn) [Compound 4e, 2-((3-Chlorophenyl)(pyridin-2-ylamino)methyl)-3-hydroxy-6-(hydroxymethyl)-4H-pyran-4-one] | 17.21 ± 4.01 |  |
| 60.85 ± 4.29 | 23.4 ± 4.19 | O=c1cc(CO)oc(C(Nc2ccccn2)c2ccccc2Br)c1O (stereo not drawn) [Compound 4f, 2-((2-Bromophenyl)(pyridin-2-ylamino)methyl)-3-hydroxy-6-(hydroxymethyl)-4H-pyran-4-one] | 13.03 ± 2.86 |  |
| 33.71 ± 4.88 |  | O=c1cc(CO)oc(C(Nc2ccccn2)c2cccc(Br)c2)c1O (stereo not drawn) [Compound 4g, 2-((3-Bromophenyl)(pyridin-2-ylamino)methyl)-3-hydroxy-6-(hydroxymethyl)-4H-pyran-4-one] | 18.44 ± 1.54 |  |
| 74.85 ± 4.26 | 20.4 ± 2.15 | O=c1cc(CO)oc(C(Nc2ccccn2)c2cccc([N+](=O)[O-])c2)c1O (stereo not drawn) [Compound 4h, 3-Hydroxy-6-(hydroxymethyl)-2-((3-nitrophenyl)(pyridin-2-ylamino)methyl)-4H-pyran-4-one] |  | Mode of inhibition (tyrosinase [3]): uncompetitive; % inhibition at 200 μM ([2]; 200 µM): 37.27 ± 5.42% |
| 56.57 ± 3.84 | 30.9 ± 4.13 | COc1ccc(C(Nc2ccccn2)c2oc(CO)cc(=O)c2O)cc1[N+](=O)[O-] (stereo not drawn) [Compound 4i, 3-Hydroxy-6-(hydroxymethyl)-2-((4-methoxy-3-nitrophenyl)(pyridin-2-ylamino)methyl)-4H-pyran-4-one] | 64.24 ± 3.39 | IC50 [2]: 121 ± 10.4 µM |
|  | > 50 | Cc1cccc(C(Nc2ccccn2)c2oc(CO)cc(=O)c2O)c1 (stereo not drawn) [Compound 4j, 3-Hydroxy-6-(hydroxymethyl)-2-((pyridin-2-ylamino)(m-tolyl)methyl)-4H-pyran-4-one] | 17.90 ± 6.77 | % inhibition at 50 μM (mushroom tyrosinase; 50 µM): 16.85 ± 3.14% |
| 22.28 ± 4.52 | > 50 | Cc1ccc(C(Nc2ccccn2)c2oc(CO)cc(=O)c2O)cc1 (stereo not drawn) [Compound 4k, 3-Hydroxy-6-(hydroxymethyl)-2-((pyridin-2-ylamino)(p-tolyl)methyl)-4H-pyran-4-one] | 26.96 ± 2.54 |  |
| 52.07 ± 5.27 | 37.1 ± 5.42 | COc1cccc(C(Nc2ccccn2)c2oc(CO)cc(=O)c2O)c1O (stereo not drawn) [Compound 4l, 3-Hydroxy-2-((2-hydroxy-3-methoxyphenyl)(pyridin-2-ylamino)methyl)-6-(hydroxymethyl)-4H-pyran-4-one] | 30.61 ± 5.76 |  |
| 35.42 ± 2.43 |  | O=c1cc(CO)oc(C(Nc2ccccn2)c2ccc(COc3ccccc3)cc2)c1O (stereo not drawn) [Compound 4m, 3-Hydroxy-6-(hydroxymethyl)-2-((4-(phenoxymethyl)phenyl)(pyridin-2-ylamino)methyl)-4H-pyran-4-one] | 23.30 ± 5.17 |  |
|  |  | O=c1c(O)c(-c2ccc(O)c(O)c2)oc2cc(O)cc(O)c12 [Quercetin, reference compound] |  | IC50 [2]: 18.6 ± 2.19 µM |

Source: publication PMC10682633 (Heliyon, 2023)
